This is an account of results in ChEMBL document CHEMBL4304834, “3-Amino-chromanes and Tetrahydroquinolines as Selective 5-HT2B, 5-HT7, or σ1 Receptor Ligands” (ACS Med Chem Lett, 2019).

As a reminder, the Ki is the equilibrium dissociation constant of an inhibitor or competing ligand from its target. What is called inhibition is how much of the control response was suppressed.

A value given as a limit tells only on which side of the number the result lay.

What all share (format): cell-based
In experiment [1] the target is 5-hydroxytryptamine receptor 6 (Homo sapiens, UniProt P50406). As to the kind of experiment: Displacement of [3H]-LSD from human recombinant 5-HT6 receptor expressed in stable HEK cells after 90 mins by microbeta scintillation counting method. An outline of the steps: (§1)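 Radioligand binding run by the NIMH Psychoactive Drug Screening Program. […] Otherwise Ki comes from sigmoidal curve fits of triplicate measurements in a single experiment, or is averaged over repeated experiments each run in triplicate.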

For experiment [2], the target named is T1, Alpha-1A adrenergic receptor (Homo sapiens, UniProt P35348).
T1 sequence (P35348 whole entry): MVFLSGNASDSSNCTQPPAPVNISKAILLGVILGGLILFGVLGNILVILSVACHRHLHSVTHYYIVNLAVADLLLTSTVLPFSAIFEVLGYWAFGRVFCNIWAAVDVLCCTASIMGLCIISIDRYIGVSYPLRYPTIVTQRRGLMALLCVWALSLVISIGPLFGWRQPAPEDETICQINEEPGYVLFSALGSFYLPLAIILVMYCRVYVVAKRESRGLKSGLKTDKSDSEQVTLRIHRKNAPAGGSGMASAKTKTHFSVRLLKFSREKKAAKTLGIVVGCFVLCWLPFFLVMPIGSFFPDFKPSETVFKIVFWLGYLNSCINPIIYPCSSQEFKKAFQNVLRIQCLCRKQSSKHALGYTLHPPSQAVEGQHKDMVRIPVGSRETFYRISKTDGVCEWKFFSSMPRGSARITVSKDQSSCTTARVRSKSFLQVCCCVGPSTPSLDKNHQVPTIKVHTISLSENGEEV
As to the kind of experiment: Displacement of [3H]-Prazosin from human recombinant adrenergic alpha1A receptor expressed in cells after 90 mins by microbeta scintillation counting method. Put shortly:
(§2)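 Radioligand binding was run by the NIMH Psychoactive Drug Screening Program. Compounds were first screened at 10 μM. Those giving ≥50% binding were taken to full competition curves. Ki is reported as pKi from a sigmoidal curve fit of triplicate measurements in a single experiment; the error is the curve-fit error.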

A further experiment has as its target D(1A) dopamine receptor (Homo sapiens, UniProt P21728). Kind of experiment: Displacement of [3H]-SCH23390 from human recombinant dopamine D1 receptor expressed in HEKT cells after 90 mins by microbeta scintillation counting method. Put shortly:
as §2
(Loss of bound radioactivity is the signal in a displacement assay; it reports binding, not function.)

The target of experiment [3] is T2, Muscarinic acetylcholine receptor M4 (Homo sapiens, UniProt P08173).
T2 sequence (P08173 whole entry): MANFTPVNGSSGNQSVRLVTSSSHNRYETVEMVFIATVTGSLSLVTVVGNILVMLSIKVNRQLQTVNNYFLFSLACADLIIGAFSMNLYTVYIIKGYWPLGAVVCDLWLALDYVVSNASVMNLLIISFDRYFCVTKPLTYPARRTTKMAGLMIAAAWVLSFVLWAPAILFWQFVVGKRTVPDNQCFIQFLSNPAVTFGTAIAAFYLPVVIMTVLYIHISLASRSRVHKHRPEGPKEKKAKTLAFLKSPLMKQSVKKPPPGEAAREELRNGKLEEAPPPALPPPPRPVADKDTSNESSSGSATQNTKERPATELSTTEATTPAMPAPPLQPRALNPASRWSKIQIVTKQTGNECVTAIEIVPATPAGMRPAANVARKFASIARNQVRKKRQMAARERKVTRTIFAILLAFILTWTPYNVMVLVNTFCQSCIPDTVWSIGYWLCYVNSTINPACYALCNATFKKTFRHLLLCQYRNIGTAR
As to the kind of experiment: Displacement of [3H]-QNB/[3H]-NMS from human recombinant Muscarinic acetylcholine M4 receptor expressed in stable CHO cells after 90 mins by microbeta scintillation counting method. An outline of the steps:
as §2

Experiment [4] addresses Sodium-dependent noradrenaline transporter (Homo sapiens, UniProt P23975). As to the kind of experiment: Displacement of [3H]-Nisoxetine from human recombinant NET receptor expressed in stable HEK cells after 90 mins by microbeta scintillation counting method. An outline of the steps:
as §1

The target of experiment [5] is T3, Alpha-1B adrenergic receptor (Homo sapiens) (UniProt P35368).
T3 sequence (whole entry): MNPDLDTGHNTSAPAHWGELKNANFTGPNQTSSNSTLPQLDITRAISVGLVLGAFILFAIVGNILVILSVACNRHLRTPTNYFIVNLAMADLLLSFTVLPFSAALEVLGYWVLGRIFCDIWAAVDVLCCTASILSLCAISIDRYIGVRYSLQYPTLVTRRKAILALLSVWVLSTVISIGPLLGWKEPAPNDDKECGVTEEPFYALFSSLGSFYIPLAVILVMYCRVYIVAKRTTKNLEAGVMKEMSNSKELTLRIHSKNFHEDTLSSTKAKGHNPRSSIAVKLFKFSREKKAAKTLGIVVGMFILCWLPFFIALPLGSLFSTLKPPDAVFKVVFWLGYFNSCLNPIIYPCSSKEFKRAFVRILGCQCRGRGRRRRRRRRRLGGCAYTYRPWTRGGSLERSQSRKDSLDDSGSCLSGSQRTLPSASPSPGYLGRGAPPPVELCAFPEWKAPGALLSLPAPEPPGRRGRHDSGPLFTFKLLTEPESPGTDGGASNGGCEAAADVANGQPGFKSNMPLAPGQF
Kind of experiment: Displacement of [3H]-Prazosin from human recombinant adrenergic Alpha1B receptor expressed in HEKT cells at 10 uM after 90 mins by microbeta scintillation counting method relative to control.

Experiment [6] addresses T4, D(4) dopamine receptor (Homo sapiens) (UniProt P21917).
T4 sequence (whole entry): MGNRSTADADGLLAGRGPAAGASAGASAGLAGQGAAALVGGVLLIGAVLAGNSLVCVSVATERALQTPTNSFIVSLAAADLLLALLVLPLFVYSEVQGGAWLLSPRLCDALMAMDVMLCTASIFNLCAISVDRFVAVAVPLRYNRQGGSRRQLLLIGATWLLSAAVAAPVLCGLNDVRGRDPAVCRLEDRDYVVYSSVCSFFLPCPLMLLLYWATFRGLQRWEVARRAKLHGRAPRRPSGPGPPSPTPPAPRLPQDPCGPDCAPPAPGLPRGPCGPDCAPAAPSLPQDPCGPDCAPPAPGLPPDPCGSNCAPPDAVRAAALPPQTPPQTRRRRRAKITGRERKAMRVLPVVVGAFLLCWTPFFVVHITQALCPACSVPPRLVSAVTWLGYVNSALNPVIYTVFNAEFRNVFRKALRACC
Kind of experiment: Displacement of [3H]-methylspiperone from human recombinant dopamine D4 receptor expressed in Stable HEK cells at 10 uM after 90 mins by microbeta scintillation counting method relative to control.

Chain of D(1A) dopamine receptor (P21728 whole entry): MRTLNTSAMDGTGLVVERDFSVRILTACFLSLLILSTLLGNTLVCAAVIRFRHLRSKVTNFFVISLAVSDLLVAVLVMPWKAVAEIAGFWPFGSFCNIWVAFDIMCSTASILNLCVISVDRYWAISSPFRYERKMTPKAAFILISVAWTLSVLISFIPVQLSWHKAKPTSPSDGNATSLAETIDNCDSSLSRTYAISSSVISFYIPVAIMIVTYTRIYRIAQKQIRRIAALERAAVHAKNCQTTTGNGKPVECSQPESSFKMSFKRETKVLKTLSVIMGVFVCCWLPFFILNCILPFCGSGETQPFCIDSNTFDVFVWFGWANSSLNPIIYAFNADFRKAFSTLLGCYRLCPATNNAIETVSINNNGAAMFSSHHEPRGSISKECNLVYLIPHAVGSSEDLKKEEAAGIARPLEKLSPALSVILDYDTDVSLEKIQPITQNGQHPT
Chain of Sodium-dependent noradrenaline transporter (P23975 whole entry): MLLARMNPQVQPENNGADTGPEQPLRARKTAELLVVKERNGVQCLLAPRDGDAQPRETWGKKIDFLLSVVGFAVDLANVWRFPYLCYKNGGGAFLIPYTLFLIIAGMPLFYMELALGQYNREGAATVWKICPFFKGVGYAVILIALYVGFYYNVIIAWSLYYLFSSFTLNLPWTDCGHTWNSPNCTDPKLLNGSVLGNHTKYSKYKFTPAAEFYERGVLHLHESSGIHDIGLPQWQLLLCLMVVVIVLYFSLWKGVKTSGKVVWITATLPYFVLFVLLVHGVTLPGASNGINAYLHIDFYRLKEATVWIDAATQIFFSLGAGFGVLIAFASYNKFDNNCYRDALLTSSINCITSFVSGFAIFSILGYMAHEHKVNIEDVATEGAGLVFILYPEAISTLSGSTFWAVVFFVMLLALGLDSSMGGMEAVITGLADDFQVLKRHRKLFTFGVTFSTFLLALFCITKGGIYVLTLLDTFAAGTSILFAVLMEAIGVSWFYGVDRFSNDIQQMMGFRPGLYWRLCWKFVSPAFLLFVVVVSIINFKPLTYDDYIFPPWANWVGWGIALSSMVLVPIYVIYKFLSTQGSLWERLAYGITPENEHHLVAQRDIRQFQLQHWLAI
Chain of 5-hydroxytryptamine receptor 6 (P50406 whole entry): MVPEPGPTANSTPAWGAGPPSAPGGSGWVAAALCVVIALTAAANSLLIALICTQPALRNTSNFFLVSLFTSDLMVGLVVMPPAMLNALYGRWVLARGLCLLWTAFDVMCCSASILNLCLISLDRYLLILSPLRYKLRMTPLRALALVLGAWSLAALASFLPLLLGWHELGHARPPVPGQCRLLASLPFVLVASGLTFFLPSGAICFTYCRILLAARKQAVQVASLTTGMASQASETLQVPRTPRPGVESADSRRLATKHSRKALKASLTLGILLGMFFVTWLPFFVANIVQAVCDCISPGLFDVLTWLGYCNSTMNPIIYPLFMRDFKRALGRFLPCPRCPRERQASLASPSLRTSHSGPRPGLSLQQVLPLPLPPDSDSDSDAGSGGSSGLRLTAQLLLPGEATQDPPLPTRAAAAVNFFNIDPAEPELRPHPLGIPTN

As to `COc1cc(OC)c2c(c1)OC[C@@]1(C)NCC[C@@H]21` (racemic), the Ki (in experiment [1]; in experiment [2]; at D(1A) dopamine receptor; in experiment [3]; in experiment [4]) was over 10 µM in each case. In addition, the inhibition in experiment [5] and in experiment [6] was under 50% each time.

As for `C[C@@]12CN(c3ccccc3)c3ccccc3[C@@H]1CCN2` (racemic), the Ki in experiment [1] is over 10 µM; in experiment [2], over 10 µM; on D(1A) dopamine receptor, over 10 µM; in experiment [3], over 10 µM; in experiment [4] it was 1.58 µM.

Regarding `CC[C@H]1c2ccccc2N(c2ccccc2)C[C@@]1(C)N` (racemic), the Ki was over 10 µM in experiment [1]; 1.58 µM in experiment [2]; over 10 µM on D(1A) dopamine receptor; over 10 µM in experiment [3]; 0.398 µM in experiment [4].

For the compound `CC[C@H]1c2cc(C)ccc2OC[C@@]1(C)N` (racemic), the Ki is over 10 µM in experiment [1]; over 10 µM in experiment [2]; over 10 µM on D(1A) dopamine receptor; over 10 µM in experiment [3]; 0.316 µM in experiment [4]. Also, the inhibition in experiment [5] and in experiment [6] was under 50% throughout.

For the compound `CC[C@H]1c2cc(OC)ccc2CC[C@@]1(C)N` (racemic), the Ki in experiment [1] is over 10 µM; in experiment [2], over 10 µM; at D(1A) dopamine receptor, over 10 µM; in experiment [3], over 10 µM; in experiment [4] it was 2.51 µM. The inhibition in experiment [5] and in experiment [6] was under 50% each time.
